Results taken from ChEMBL document CHEMBL2163301, “Substrates for efficient fluorometric screening employing the NAD-dependent sirtuin 5 lysine deacylase (KDAC) enzyme” (J Med Chem, 2012).

Molecular target: NAD-dependent protein deacylase sirtuin-5, mitochondrial (Homo sapiens, UniProt Q9NXA8)
Assay: Inhibition of SIRT5
Summary of the method: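 Recombinant SIRT5 at 50 ng/well (~30 nM, 50 μL) with succinyllysine AMC substrate and NAD in Tris-Cl pH 8.0/BSA buffer. Inhibitor dilutions were prepared in assay buffer from DMSO stocks. IC50 from nonlinear regression of dose–response, two assays in duplicate.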

Sequence of NAD-dependent protein deacylase sirtuin-5, mitochondrial (Q9NXA8 whole entry): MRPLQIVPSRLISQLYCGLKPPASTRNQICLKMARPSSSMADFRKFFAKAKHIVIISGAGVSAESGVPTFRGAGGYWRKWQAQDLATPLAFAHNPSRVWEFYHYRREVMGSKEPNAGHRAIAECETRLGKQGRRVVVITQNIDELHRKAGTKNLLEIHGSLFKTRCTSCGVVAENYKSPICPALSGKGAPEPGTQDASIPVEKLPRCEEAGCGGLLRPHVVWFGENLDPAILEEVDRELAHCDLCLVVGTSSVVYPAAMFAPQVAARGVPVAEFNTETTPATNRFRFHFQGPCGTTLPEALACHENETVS

IC50	Compound
> 100 µM	CC(NC(=O)c1ccccc1/N=C/c1c(O)ccc2ccccc12)c1ccccc1 (centres undefined) [SIRTINOL]
> 100 µM	O=C(CCCCCCC(=O)Nc1ccccc1)NO [VORINOSTAT]
> 100 µM	O=C(O)CCCc1ccccc1
> 100 µM	N#C/C(=C\c1ccc(-c2cc(Cl)ccc2Cl)o1)C(=O)Nc1cccc2ncccc12
